This is an account of results in ChEMBL document CHEMBL1121813, “Dihydrochalcone sweeteners. A study of the atypical temporal phenomena” (1981).

Type in all cases: functional
The species named for test [1] is Homo sapiens. In words: Number of taste judgments per compound.
For test [2], the species on record is Homo sapiens. Put plainly: Sweet character at a concentration of 244 ppm (mean value).
The species entered for test [3] is Homo sapiens. Put plainly: Salty character at a concentration of 244 ppm (mean value).
For test [4], the species on record is Homo sapiens. In words: Experimentally determined perceived intensity of compound at a concentration of 244 ppm (mean value). Put shortly: (§1)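 Trained human sensory panel of judges tasted aqueous solutions of the compound. Samples had to be ≥95 weight % pure (HPLC, proton titration, Karl Fischer), non-mutagenic in five Salmonella typhimurium strains with and without microsomal activation, and non-toxic in a single-oral-dose mouse test. Perceived intensity (Ip) was read from time–intensity curves at 4- or 6-s intervals and averaged. Outliers at the 95% level were rejected by t-value. Values reported as mean (2Sm).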

Test [5] is filed under the species Homo sapiens. In words: Other taste character at a concentration of 244 ppm (mean value). Put shortly: (§2)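 Trained human sensory panel (Swartz method) tasted dilute aqueous solutions of the compounds, which had to be ≥95 weight percent pure and free of mutagenicity and toxicity. Taste character is reported as the mean value with 2S_m limits. Data deviating excessively at the 95% confidence level were rejected by the t-value method.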

For test [6], the species on record is Homo sapiens. In words: Percentage of judgments reporting an aftertaste at a concentration of 244 ppm and character thereof; Bitter. The method in brief:
(§3)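 Trained judges tasted aqueous solutions of the compounds, which had to be ≥95 weight percent pure and to have passed mutagenicity and single oral dose toxicity screening. The value is the percentage of panel judgments reporting an aftertaste. Where given, its character is recorded as sweet, bitter or bitter-sweet.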

Test [7] is filed under the species Homo sapiens. In words: Bitter character at a concentration of 244 ppm (mean value). Put shortly: (§4)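 Trained human panel tasted aqueous solutions. Each judge reported whether there was an aftertaste and its character (sweet, bitter or bitter-sweet). The value is the percentage of judgments reporting a bitter aftertaste.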
Test [8] is filed under the species Homo sapiens. In words: Intensity calculated on a weight basis relative to an 85500 ppm sucrose solution at a concentration of 244 ppm (mean value). The method in brief:
(§5)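 Trained human panel tasted aqueous solutions of purity-checked (≥95 weight percent) compounds cleared for mutagenicity and mouse oral toxicity. Weight-basis intensity I_w = perceived intensity × (85500 ppm sucrose / compound concentration in ppm). The mean is reported with 2S_m limits; data deviating excessively at 95% confidence were rejected by the t-value method.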

The species entered for test [9] is Homo sapiens. In words: Sweet / Bitter character at a concentration of 244 ppm (mean value).
For test [10], the species on record is Homo sapiens. In words: Intensity calculated on a molar basis relative to a 0.25 M sucrose solution at a concentration of 244 ppm (mean value). The method in brief:
(§6)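 Trained human judges tasted aqueous solutions of the test compound; compounds were first required to be ≥95 weight percent pure and free of mutagenicity (five Salmonella typhimurium strains, ± microsomal activation) and of single oral dose mouse toxicity. Molar intensity I_m = perceived intensity × (0.25 M sucrose / compound molar concentration). The mean is reported with 2S_m limits; outliers were rejected at 95% confidence by t-value.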

The species named for test [11] is Homo sapiens. Put plainly: Sour character at a concentration of 244 ppm (mean value).
For test [12], the species on record is Homo sapiens. Put plainly: Salty character at a concentration of 1001 ppm (mean value).
For test [13], the species on record is Homo sapiens. In words: Bitter character at a concentration of 1001 ppm (mean value). Put shortly:
as §4

Test [14] is filed under the species Homo sapiens. Put plainly: Intensity calculated on a weight basis relative to an 85500 ppm sucrose solution at a concentration of 1001 ppm (mean value). Put shortly: as §5
The species named for test [15] is Homo sapiens. Put plainly: Other taste character at a concentration of 1001 ppm (mean value). The method in brief: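 Trained human panel tasted aqueous solutions of each compound. Aftertaste is scored as the percentage of judgments reporting one, with its character coded sweet (s), bitter (b) or bitter-sweet (bs).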
For test [16], the species on record is Homo sapiens. Put plainly: Experimentally determined perceived intensity of compound at a concentration of 1001 ppm (mean value). Put shortly: as §1
For test [17], the species on record is Homo sapiens. In words: Sweet character at a concentration of 1001 ppm (mean value).
For test [18], the species on record is Homo sapiens. In words: Percentage of judgments reporting an aftertaste at a concentration of 1001 ppm and character thereof; Sweet. The method in brief:
as §3

The species entered for test [19] is Homo sapiens. In words: Sour character at a concentration of 1001 ppm (mean value).
The species entered for test [20] is Homo sapiens. In words: Intensity calculated on a molar basis relative to a 0.25 M sucrose solution at a concentration of 1001 ppm (mean value). The method in brief: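 Panel-derived mean perceived intensity (Ip) converted to a molar basis by Im = Ip × (0.25 M / Y), where Y is the compound's molar concentration. Reference is a 0.25 M sucrose solution. Reported with limits of 2Sm.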

The species entered for test [21] is Homo sapiens. Put plainly: Sweet / Bitter character at a concentration of 1001 ppm (mean value).
Test [22] is filed under the species Homo sapiens. Put plainly: Intensity calculated on a weight basis relative to an 85500 ppm sucrose solution at a concentration of 250 ppm (mean value). The method in brief: as §5
Test [23] is filed under the species Homo sapiens. In words: Experimentally determined perceived intensity of compound at a concentration of 250 ppm (mean value). Put shortly: as §1
The species named for test [24] is Homo sapiens. Put plainly: Bitter character at a concentration of 250 ppm (mean value). Put shortly:
as §4

For test [25], the species on record is Homo sapiens. In words: Percentage of judgments reporting an aftertaste at a concentration of 250 ppm and character thereof. The method in brief:
as §3

Test [26] is filed under the species Homo sapiens. Put plainly: Intensity calculated on a molar basis relative to a 0.25 M sucrose solution at a concentration of 250 ppm (mean value). The method in brief:
as §6

The species entered for test [27] is Homo sapiens. Put plainly: Salty character at a concentration of 250 ppm (mean value). The method in brief:
as §2

Test [28] is filed under the species Homo sapiens. Put plainly: Sweet character at a concentration of 250 ppm (mean value). The method in brief: as §2
For test [29], the species on record is Homo sapiens. In words: Other taste character at a concentration of 250 ppm (mean value). Put shortly: as §2
For test [30], the species on record is Homo sapiens. Put plainly: Sweet / Bitter character at a concentration of 250 ppm (mean value); 92/8.
For test [31], the species on record is Homo sapiens. Put plainly: Sour character at a concentration of 250 ppm (mean value). The method in brief:
as §2

The species named for test [32] is Homo sapiens. In words: Other taste character at a concentration of 497 ppm (mean value). Put shortly: as §2
The species entered for test [33] is Homo sapiens. Put plainly: Salty character at a concentration of 497 ppm (mean value).
The species entered for test [34] is Homo sapiens. In words: Sweet / Bitter character at a concentration of 497 ppm (mean value); 0/100.
The species named for test [35] is Homo sapiens. Put plainly: Sweet character at a concentration of 497 ppm (mean value).
Test [36] is filed under the species Homo sapiens. Put plainly: Bitter character at a concentration of 497 ppm (mean value). Put shortly: as §4
The species named for test [37] is Homo sapiens. In words: Percentage of judgments reporting an aftertaste at a concentration of 497 ppm and character thereof.
For test [38], the species on record is Homo sapiens. In words: Sour character at a concentration of 497 ppm (mean value).
Test [39] is filed under the species Homo sapiens. Put plainly: Experimentally determined perceived intensity of compound at a concentration of 497 ppm (mean value). Put shortly:
as §1

The species entered for test [40] is Homo sapiens. In words: Intensity calculated on a weight basis relative to an 85500 ppm sucrose solution at a concentration of 497 ppm (mean value). The method in brief:
as §5

The species entered for test [41] is Homo sapiens. Put plainly: Intensity calculated on a molar basis relative to a 0.25 M sucrose solution at a concentration of 497 ppm (mean value). The method in brief: as §6

For the compound `COc1ccc(CCC(=O)O)cc1O`, the Judgments in the test filed under Homo sapiens [1] turned out to be 8; in the test filed under Homo sapiens [6], 50. Moreover, the Taste character in the test filed under Homo sapiens [2] was 0; in the test filed under Homo sapiens [3], 0; in the test listed under Homo sapiens [5], 3; in the test listed under Homo sapiens [7], 28; in the test filed under Homo sapiens [9] it was 0; in the test filed under Homo sapiens [11] it was 69. For the same compound, the IP in the test filed under Homo sapiens [4] was determined as 0.6. Besides, the IW in the test filed under Homo sapiens [8] is reported as 210. The IM in the test filed under Homo sapiens [10] is given as 120.

Turning to `COc1ccc(CCc2noc3cc(OCC(=O)[O-])cc(O)c23)cc1O.[Na+]`, the figures for the Judgments in the test listed under Homo sapiens [1] and in the test filed under Homo sapiens [18] were 12 and 100, respectively. Moreover, the Taste character in the test filed under Homo sapiens [12] is on record as 0; in the test listed under Homo sapiens [13], 22; in the test listed under Homo sapiens [15] it was 12; in the test filed under Homo sapiens [17], 66; in the test filed under Homo sapiens [19], 0; in the test listed under Homo sapiens [21] it was 75. In addition, the IW in the test filed under Homo sapiens [14] was 32. In the test listed under Homo sapiens [16], this compound showed an IP of 0.38. The IM in the test filed under Homo sapiens [20] is reported as 36.

For `COc1ccc(CCC(=O)c2c(O)cc(OCCC(O)C(=O)[O-])cc2O)cc1O.[Na+]` (centres undefined), the Judgments in the test listed under Homo sapiens [1] is on record as 4; in the test filed under Homo sapiens [25], 100. In addition, the IW in the test listed under Homo sapiens [22] is 440. In the test listed under Homo sapiens [23], the IP is 1.28. Besides, the Taste character was 8 in the test listed under Homo sapiens [24]; 0 in the test listed under Homo sapiens [27]; 92 in the test filed under Homo sapiens [28]; 0 in the test listed under Homo sapiens [29]; 92 in the test filed under Homo sapiens [30]; 0 in the test listed under Homo sapiens [31]. Also, the IM in the test filed under Homo sapiens [26] was 550.

With `O=C([O-])COc1cc(O)c(C(=O)CCc2ccc3c(c2)OCO3)c(O)c1.[Na+]`, the Judgments is 12 in the test filed under Homo sapiens [1] and 100 in the test filed under Homo sapiens [37]. In addition, the Taste character is on record as 21 in the test listed under Homo sapiens [32]; 0 in the test listed under Homo sapiens [33]; 0 in the test listed under Homo sapiens [34]; 0 in the test listed under Homo sapiens [35]; 79 in the test filed under Homo sapiens [36]; 0 in the test listed under Homo sapiens [38]. Besides, in the test listed under Homo sapiens [39], the IP is 0.83. The IW in the test listed under Homo sapiens [40] is 140. Also, the IM in the test listed under Homo sapiens [41] was 160.
